Compound activity from PubChem.
GRIN3A LBD mod = binders of NR3A ligand-binding domain, primary screen, biophysical, differential scanning fluorimetry, uHTS; Tm shift relative to glycine control, % at 25 µM; hit rate 2.5% among 340,000; NR3A LBD differential scanning fluorimetry, Tm shift; 0% = protein alone, 100% = glycine-bound protein; Glutamate receptor ionotropic, NMDA 3A (GRIN3A) ligand-binding domain;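 active = melting temperature shift of at least 10% of the positive control shift, at one fixed dose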
aDG glyco act = activators of alpha-DG glycosylation, primary screen, uHTS, Pro5-aDG cells, AlphaScreen; AID 624168, 2012; alpha-DG glycosylation AlphaScreen (IIH6); 0% Pro5, 100% B10-LARGE cell signal; activation, % at 10 µM; hit rate 0.22% among 360,000;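 active = activation of at least 8% versus controls, or a plate z-score of at least 8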;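 also: Pro5 are CHO cells carrying HIG-tagged alpha-DG that lacks glycosylation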
CHOP inhibitor = inhibitors of CHOP promoter induction, primary screen, cell-based, unfolded protein response, luciferase reporter; hit rate 3.8% among 220,000; AID 2732, 2010; inhibition, % at 10 µM; CHO-K1 CHOP-promoter luciferase, tunicamycin-induced, 15-18 h;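 active = compounds that reduced the stress-induced luciferase reporter signal by more than about 70% of percent inhibition, limit read from the data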;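 also: 0% = tunicamycin plus vehicle and 100% = wells without tunicamycin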
UPR CHOP act = activators of apoptotic CHOP UPR arm, primary screen, cell-based, CHO-CHOP luciferase reporter, luminescence, uHTS | hit rate 0.34% among 330,000 | UPR activation; percent of tunicamycin response over DMSO baseline | activation, % at 10 µM;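 active = at 10 µM dose, activation of 40% or more, normalized to positive control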;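 also: 100% = tunicamycin at 10 µg/mL and 0% = DMSO alone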
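assay system = CHO CHOP reporter cells | amount = 500 CHO-CHOP cells per well | buffer or medium = F12 with 10% FBS | incubation = 16-18 h cell attachment, then 6 h compound exposure, 37 °C | detection = luminescence read with Steady-Glo | read-out = percent activation relative to tunicamycin control | controls = tunicamycin high control, DMSO low control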
MPTP inh = mitochondrial permeability transition pore inhibitors, primary screen, biochemical, isolated mouse mitochondria, absorbance; hit rate 1.4% among 360,000; inhibition, % at 10 µM; Ca2+ swelling absorbance, 30 min;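 active = inhibition of 50% or more, scaled per plate between neutral and stimulator controls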;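 also: 0% = DMSO wells given calcium and 100% = 1 mM EGTA wells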
XBP1 UPR activ = activators of adaptive XBP1 UPR arm, primary screen, cell-based, CHO-XBP1 luciferase reporter, luminescence, uHTS | IRE1-XBP1 UPR activation; percent of tunicamycin response, DMSO as zero | activation, % at 20 µM | hit rate 0.33% among 330,000;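 active = versus positive control, 20 µM dose yields 30% or more activation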;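 also: 100% = tunicamycin at 10 µg/mL and 0% = DMSO only wells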
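Signal: luciferase luminescence; Assay system: CHO-XBP1 luciferase reporter cells; Amount: one thousand reporter cells per well; Dosing: 20 µM single concentration, DMSO 1%; Benchmarks: high control tunicamycin 10 µg/mL final, low control DMSO vehicle only; Schedule: 6 h compound exposure at 37 °C, 5% CO2; Evaluation: percent activation relative to tunicamycin reference.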
Rh123 counter = fluorescence retest of MPTP screen hits in isolated mitochondria, single concentration. shares compounds with MPTP inh. membrane potential, Rhodamine 123 fluorescence. inhibition, % at 10 µM. hit rate 78% among 5,000; in the data active = inhibition above about 22%;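 also: 0% = DMSO vehicle and 100% = positive control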
MPTP swell DR = mitochondrial permeability transition pore inhibitors, dose response, biochemical, absorbance, uHTS hits | shares compounds with MPTP inh | hit rate 58% among 780 | IC50, µM | isolated mitochondria swelling; in the data active = IC50 below about 20 µM
MPTP cs DR = fluorescent counter-screen in isolated mitochondria, dose response, counter-screen for MPTP inhibitor project, biochemical, fluorescence, uHTS hits | shares compounds with MPTP inh | isolated mitochondria counterscreen, fluorescence read-out | IC50, µM | hit rate 49% among 780 | AID 651564, 2012; in the data active = IC50 below about 80 µM
An asterisk follows results filed as active; . = no result shown. In the library only some 5.6% were active in any assay of this set; here they are far more common.

SMILES	GRIN3A LBD mod	aDG glyco act	CHOP inhibitor	UPR CHOP act	MPTP inh	XBP1 UPR activ	Rh123 counter	others
c1ccc2c(CN3CCCCC3)c[nH]c2c1	-1	0	-20	0	3	-1	.
CN(Cc1cccc(-c2ccncc2)c1)C(=O)Oc1ccccc1Cl	.	1	.	.	47	.	.
OC1(c2ccc(Cl)cc2)CCN(Cc2c[nH]c3ccccc23)CC1	1	0	-5	1	94*	-1	-16	MPTP swell DR=5.3*;MPTP cs DR=>80
O=C(NCc1cccnc1)Nc1ccc([N+](=O)[O-])cc1	-5	0	.	1	66*	-1	96*
CCC(=Nc1ccc2c(c1)CCC2)c1c(O)n(C)c(=O)n(C)c1=O	0	3	.	-2	-4	-3	.
CCOc1cc(C)cc2oc(=O)c3c(c12)CCCC3	1	0	.	-1	-1	1	.
CN(Cc1cccc(-c2ccncc2)c1)C(=O)Oc1ccccc1Cc1ccccc1	.	1	.	.	90*	.	114*
COC(=O)C1=C(c2ccc(OCc3ccccc3)cc2)C[C@@H]2CC[C@H]1N2C(=O)NCc1cccc(OC)c1	-1	1	.	4	5	4	.
Fc1ccccc1CN1Cc2ccccc2-n2nncc2C1	.	0	.	.	-1	.	.
CN1CCC(O)(c2cccs2)C(C(=O)c2cccs2)C1 (stereo not drawn)	1	0	.	1	1	-4	.
Cc1cc(S(=O)(=O)NC(C)C)ccc1OCC(=O)N1CCN(Cc2ccc3c(c2)OCO3)CC1	2	2	14	-1	22	-3	.
CCN(CCCl)c1cc(CN(C)C)cc(NC(=O)c2ccc(C(=O)Nc3cc(CN(C)C)cc(N(CC)CCCl)c3)cc2)c1	-2	0	.	.	82*	.	-32
CC(C)NS(=O)(=O)c1ccc(OCC(=O)N2CCN(Cc3ccc4c(c3)OCO4)CC2)c(Cl)c1	2	2	28	-1	54*	-3	32*
Cc1cc(OC(=O)c2cccs2)c2c3c(c(=O)oc2c1)CCCC3	-2	2	18	-2	68*	0	86*
Cc1cc(OCC(=O)O)c2c3c(c(=O)oc2c1)CCCC3	1	0	-5	-1	-3	-1	.
CCOC(=O)c1ccc(N=C(CC)c2c(O)n(C)c(=O)n(C)c2=O)cc1	-2	0	3	0	90*	-3	3	MPTP swell DR=2.1*;MPTP cs DR=23*
CCOP(=O)(/C=C(\Cl)c1ccccc1)C(O)c1ccc(F)cc1 (stereo not drawn)	1	0	.	0	-1	-4	.
Cc1cc(OC(=O)c2ccco2)c2c3c(c(=O)oc2c1)CCCC3	-2	2	76*	3	104*	-2	87*
CNCC(O)c1cccc(OC(=O)c2ccccc2C)c1 (stereo not drawn)	-1	0	14	3	61*	1	-5	MPTP swell DR=8.9*;MPTP cs DR=>80
CCN(CC)S(=O)(=O)c1ccc(C)c(NCC(=O)Nc2ccc(C#N)c(Cl)c2)c1	6	1	54	4	77*	-3	87*
CSc1ncc(/C=C2/C(=O)NC(=O)N(C3CCCCC3)C2=O)cn1	-2	0	-28	4	90*	-1	-10	MPTP swell DR=3.4*;MPTP cs DR=>80
O=C1/C(=C\c2ccc(Cl)c(Cl)c2)N2CCC1CC2	0	0	20	0	0	0	.
